Measured values published in ChEMBL document CHEMBL2069246, “Oxadiazoles in medicinal chemistry” (J Med Chem, 2012).
≈ marks a conversion by molar mass, not a printed value.

Columns and labels:
[1] = Lipophilicity, log D of the compound at pH 7.4; type: physicochemical; details: buffer
[2] = Aqueous solubility of the compound in HBSS buffer at pH 7.4; type: physicochemical
[3] = molecular target: Voltage-gated inwardly rectifying potassium channel KCNH2 (Homo sapiens, UniProt Q12809); assay: Inhibition of human ERG channel expressed in CHO cells by patch clamp assay
[4] = Dissociation constant, pKa of the compound; type: physicochemical
[5] = Intrinsic clearance in human liver microsomes at 1 mg/ml; type: ADME, Microsome; details: read-out: CLH
Method in brief: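 Compound incubated 45 min at 37 °C with human liver microsomes at 1 mg/mL. CLint is taken from the rate of parent disappearance.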

Cytochrome P450 3A4 [6] = molecular target: T1, Cytochrome P450 3A4 (Homo sapiens, UniProt P08684); assay: Inhibition of human recombinant CYP3A4 coexpressed in Escherichia coli; type: ADME
Method in brief: (§1)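 Human recombinant cytochrome P450s at 37 °C. Read-out is inhibition of metabolic degradation of each isoform's substrate. Percent inhibition is measured at five test concentrations and converted to IC50.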

Cytochrome P450 2D6 [7] = molecular target: T2, Cytochrome P450 2D6 (Homo sapiens, UniProt P10635); assay: Inhibition of human recombinant CYP2D6 coexpressed in Escherichia coli; type: ADME; method in brief: as §1
Cytochrome P450 2C8 [8] = molecular target: T3, Cytochrome P450 2C8 (Homo sapiens, UniProt P10632); assay: Inhibition of human recombinant CYP2C8 coexpressed in Escherichia coli; type: ADME; method in brief: as §1
T3 sequence (P10632 whole entry): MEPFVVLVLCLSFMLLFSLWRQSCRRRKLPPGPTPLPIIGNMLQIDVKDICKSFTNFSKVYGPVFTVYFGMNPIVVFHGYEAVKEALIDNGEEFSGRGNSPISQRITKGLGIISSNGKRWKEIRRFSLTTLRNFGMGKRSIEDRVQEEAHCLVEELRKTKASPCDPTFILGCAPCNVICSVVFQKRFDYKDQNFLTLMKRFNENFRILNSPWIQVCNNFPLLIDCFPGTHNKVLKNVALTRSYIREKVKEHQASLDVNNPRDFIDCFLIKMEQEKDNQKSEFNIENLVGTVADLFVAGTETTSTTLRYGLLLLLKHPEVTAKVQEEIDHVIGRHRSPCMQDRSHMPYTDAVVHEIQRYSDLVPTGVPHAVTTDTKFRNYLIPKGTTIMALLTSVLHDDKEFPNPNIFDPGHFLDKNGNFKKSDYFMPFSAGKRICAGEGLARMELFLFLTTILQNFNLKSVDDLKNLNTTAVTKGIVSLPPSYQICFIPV

Cytochrome P450 2C9 [9] = molecular target: T4, Cytochrome P450 2C9 (Homo sapiens, UniProt P11712); assay: Inhibition of human recombinant CYP2C9 coexpressed in Escherichia coli; type: ADME; method in brief: as §1
Cytochrome P450 2C19 [10] = molecular target: T5, Cytochrome P450 2C19 (Homo sapiens, UniProt P33261); assay: Inhibition of human recombinant CYP2C19 coexpressed in Escherichia coli; type: ADME; method in brief: as §1
Cytochrome P450 1A2 [11] = molecular target: T6, Cytochrome P450 1A2 (Homo sapiens, UniProt P05177); assay: Inhibition of human recombinant CYP1A2 coexpressed in Escherichia coli using phenacetin as probe; type: ADME; method in brief: as §1
T6 sequence (P05177 whole entry): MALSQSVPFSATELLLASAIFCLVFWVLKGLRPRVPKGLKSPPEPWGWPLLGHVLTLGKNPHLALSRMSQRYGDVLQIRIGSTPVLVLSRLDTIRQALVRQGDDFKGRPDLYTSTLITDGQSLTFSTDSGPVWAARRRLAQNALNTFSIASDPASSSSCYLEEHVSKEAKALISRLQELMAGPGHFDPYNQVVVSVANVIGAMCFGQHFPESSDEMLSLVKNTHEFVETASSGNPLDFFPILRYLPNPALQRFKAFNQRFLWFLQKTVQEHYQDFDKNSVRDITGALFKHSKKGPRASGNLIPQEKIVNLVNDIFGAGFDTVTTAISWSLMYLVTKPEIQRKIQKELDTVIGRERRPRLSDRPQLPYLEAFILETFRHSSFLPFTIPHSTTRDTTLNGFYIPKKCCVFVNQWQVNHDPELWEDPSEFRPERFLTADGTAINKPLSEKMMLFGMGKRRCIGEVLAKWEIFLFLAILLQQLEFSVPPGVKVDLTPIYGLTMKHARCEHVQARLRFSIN

Cytochrome P450 3A4 [12] = molecular target: T1, Cytochrome P450 3A4; assay: Activity of human recombinant CYP3A4 assessed as enzyme contribution towards compound metabolism at 37 degC; type: ADME; design: concentration or dose not given beside the values
Method in brief: (§2)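 CYP reaction phenotyping with human recombinant P450 isoforms at 37 °C. Each isoform's share of compound metabolism is given as percent contribution relative to the other isoforms in the test.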

Cytochrome P450 2D6 [13] = molecular target: T2, Cytochrome P450 2D6; assay: Activity of human recombinant CYP2D6 assessed as enzyme contribution towards compound metabolism at 37 degC; type: ADME; method in brief: as §2
Cytochrome P450 1A2 [14] = molecular target: T6, Cytochrome P450 1A2; assay: Activity of human recombinant CYP1A2 assessed as enzyme contribution towards compound metabolism at 37 degC; type: ADME; method in brief: as §2
Cytochrome P450 2C9 [15] = molecular target: T4, Cytochrome P450 2C9; assay: Activity of human recombinant CYP2C9 assessed as enzyme contribution towards compound metabolism at 37 degC; type: ADME; method in brief: as §2
Cytochrome P450 2C19 [16] = molecular target: T5, Cytochrome P450 2C19; assay: Activity of human recombinant CYP2C19 assessed as enzyme contribution towards compound metabolism at 37 degC; type: ADME; method in brief: as §2
Cytochrome P450 2C8 [17] = molecular target: T3, Cytochrome P450 2C8; assay: Activity of human recombinant CYP2C8 assessed as enzyme contribution towards compound metabolism at 37 degC; type: ADME; method in brief: as §2

Voltage-gated inwardly rectifying potassium channel KCNH2, sequence (Q12809 whole entry): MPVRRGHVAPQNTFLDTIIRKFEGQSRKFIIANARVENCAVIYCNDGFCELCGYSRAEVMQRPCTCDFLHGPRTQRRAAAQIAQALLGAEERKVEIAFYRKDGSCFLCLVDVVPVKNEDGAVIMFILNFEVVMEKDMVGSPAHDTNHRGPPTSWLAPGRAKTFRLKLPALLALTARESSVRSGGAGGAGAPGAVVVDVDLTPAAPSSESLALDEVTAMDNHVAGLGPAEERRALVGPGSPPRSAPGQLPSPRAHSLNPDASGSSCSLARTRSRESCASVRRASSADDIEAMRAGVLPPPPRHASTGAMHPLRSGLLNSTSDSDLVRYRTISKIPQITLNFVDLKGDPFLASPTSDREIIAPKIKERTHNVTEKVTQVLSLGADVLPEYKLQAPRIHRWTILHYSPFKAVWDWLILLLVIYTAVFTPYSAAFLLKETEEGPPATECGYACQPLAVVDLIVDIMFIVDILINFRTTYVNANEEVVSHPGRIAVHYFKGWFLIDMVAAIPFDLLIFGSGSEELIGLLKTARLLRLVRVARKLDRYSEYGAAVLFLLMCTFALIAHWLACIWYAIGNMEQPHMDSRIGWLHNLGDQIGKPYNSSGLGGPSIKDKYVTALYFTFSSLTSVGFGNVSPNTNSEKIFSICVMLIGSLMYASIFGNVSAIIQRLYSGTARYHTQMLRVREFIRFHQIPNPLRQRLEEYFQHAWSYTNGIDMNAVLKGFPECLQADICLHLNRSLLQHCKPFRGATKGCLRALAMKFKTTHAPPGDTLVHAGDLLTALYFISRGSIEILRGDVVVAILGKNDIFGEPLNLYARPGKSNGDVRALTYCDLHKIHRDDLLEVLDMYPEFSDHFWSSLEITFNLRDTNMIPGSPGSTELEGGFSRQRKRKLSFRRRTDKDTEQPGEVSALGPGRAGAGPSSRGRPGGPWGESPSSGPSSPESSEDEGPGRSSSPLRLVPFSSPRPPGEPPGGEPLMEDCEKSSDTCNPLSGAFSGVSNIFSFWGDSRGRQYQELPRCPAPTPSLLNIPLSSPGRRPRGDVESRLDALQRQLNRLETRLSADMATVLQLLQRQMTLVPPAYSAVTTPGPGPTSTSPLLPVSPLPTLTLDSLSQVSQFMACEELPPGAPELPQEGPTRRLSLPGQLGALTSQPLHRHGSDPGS
T1 sequence (P08684 whole entry, canonical isoform): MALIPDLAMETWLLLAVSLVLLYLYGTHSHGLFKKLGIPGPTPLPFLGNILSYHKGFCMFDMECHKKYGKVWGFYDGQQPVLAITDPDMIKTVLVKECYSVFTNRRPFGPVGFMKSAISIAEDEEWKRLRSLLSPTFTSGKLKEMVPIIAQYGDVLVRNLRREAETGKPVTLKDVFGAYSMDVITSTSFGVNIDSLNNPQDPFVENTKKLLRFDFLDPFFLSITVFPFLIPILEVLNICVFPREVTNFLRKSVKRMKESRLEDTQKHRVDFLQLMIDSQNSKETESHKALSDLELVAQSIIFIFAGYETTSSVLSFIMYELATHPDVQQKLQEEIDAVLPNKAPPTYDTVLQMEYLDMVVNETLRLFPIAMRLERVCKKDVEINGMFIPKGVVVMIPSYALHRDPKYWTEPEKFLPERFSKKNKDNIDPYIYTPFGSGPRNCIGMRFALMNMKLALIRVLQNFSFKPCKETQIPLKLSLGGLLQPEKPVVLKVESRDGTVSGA
T2 sequence (P10635 whole entry): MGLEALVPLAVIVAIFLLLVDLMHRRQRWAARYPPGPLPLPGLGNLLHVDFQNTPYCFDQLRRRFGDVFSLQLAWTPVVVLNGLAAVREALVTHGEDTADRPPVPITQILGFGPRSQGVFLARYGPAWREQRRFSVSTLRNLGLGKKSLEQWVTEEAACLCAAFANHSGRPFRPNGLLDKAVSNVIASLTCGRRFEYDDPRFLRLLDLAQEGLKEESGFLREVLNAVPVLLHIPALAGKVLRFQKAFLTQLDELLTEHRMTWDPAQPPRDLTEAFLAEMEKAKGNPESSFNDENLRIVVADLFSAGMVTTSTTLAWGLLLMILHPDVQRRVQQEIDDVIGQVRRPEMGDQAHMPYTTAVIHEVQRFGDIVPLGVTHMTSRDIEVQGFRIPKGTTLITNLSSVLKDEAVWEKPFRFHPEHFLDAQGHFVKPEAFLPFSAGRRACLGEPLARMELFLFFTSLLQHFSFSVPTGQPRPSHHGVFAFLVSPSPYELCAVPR
T4 sequence (P11712 whole entry): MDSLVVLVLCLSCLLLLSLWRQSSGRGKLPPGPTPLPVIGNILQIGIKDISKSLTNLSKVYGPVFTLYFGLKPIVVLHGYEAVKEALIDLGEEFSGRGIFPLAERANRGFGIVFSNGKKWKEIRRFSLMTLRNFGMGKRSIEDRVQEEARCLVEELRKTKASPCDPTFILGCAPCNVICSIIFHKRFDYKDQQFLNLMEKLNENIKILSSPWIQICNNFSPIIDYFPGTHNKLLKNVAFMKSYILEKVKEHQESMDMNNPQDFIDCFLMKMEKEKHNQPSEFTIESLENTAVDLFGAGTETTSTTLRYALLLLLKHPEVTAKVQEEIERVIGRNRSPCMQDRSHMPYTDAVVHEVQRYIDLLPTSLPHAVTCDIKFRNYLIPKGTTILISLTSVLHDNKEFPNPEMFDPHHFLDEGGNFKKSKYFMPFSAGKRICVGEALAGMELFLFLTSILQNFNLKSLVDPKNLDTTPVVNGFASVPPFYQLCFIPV
T5 sequence (P33261 whole entry): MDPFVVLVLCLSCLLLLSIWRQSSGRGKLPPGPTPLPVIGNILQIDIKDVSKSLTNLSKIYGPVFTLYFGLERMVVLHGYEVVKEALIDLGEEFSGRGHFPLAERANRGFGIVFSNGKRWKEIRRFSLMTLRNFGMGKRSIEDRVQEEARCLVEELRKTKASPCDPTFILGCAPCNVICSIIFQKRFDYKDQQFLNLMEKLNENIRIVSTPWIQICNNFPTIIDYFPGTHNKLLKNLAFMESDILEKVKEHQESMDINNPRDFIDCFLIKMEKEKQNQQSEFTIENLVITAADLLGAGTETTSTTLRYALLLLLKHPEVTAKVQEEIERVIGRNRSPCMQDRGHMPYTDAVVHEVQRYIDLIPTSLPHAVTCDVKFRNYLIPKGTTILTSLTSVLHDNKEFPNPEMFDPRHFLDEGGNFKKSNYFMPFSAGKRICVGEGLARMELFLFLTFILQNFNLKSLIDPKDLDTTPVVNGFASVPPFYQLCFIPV

Row | Structure (SMILES) | logD [1] | solubility [2] | pKa [4] | IC50 [3] | other results
1 | c1ccc(-c2nnc(-c3ccccc3)o2)cc1 | 4 | 26 µM (≈ 5.78 µg/mL) |  |  | 
2 | C[C@@H](Oc1nnc(-c2ccncc2)n1C)c1noc(-c2cccc(Cl)c2)n1 | 3 |  | 3.4 | 11.6 µM | 
3 | c1cncc(-c2ccc(-c3nnc(C4CN5CCC4CC5)o3)o2)c1 (stereo unspecified) | < 0 |  | 9.1 | 20.2 µM | 
4 | c1ccc(-c2nnc(CN3CCN(Cc4nc5ccccc5s4)CC3)o2)cc1 | 3.9 |  | 4.4 | 30 µM | 

More lines, main results first:

Row | logD [1] | solubility [2] | pKa [4] | Structure (SMILES) | IC50 [3] | other results
5 | 5.9 | 7 µM (≈ 1.56 µg/mL) |  | c1ccc(-c2noc(-c3ccccc3)n2)cc1 |  | 
6 | 2.2 | 81 µM (≈ 26.6 µg/mL) |  | CCCc1cc(=O)[nH]c(SCc2nnc(-c3ccccc3)o2)n1 |  | 
7 | 5.3 |  | 4.4 | c1ccc(-c2noc(CN3CCN(Cc4nc5ccccc5s4)CC3)n2)cc1 | 13 µM | 
8 | 3.1 | 5 µM (≈ 1.64 µg/mL) |  | CCCc1cc(O)nc(SCc2nc(-c3ccccc3)no2)n1 |  | 
9 | 3.6 |  | 6.7 | c1ccc(CN2CCN(Cc3nnc(-c4ccccc4)o3)CC2)cc1 | 27.3 µM | microsomal CLint [5]: 4 µL/min/mg; IC50 (Cytochrome P450 3A4 [6]): > 20 µM; IC50 (Cytochrome P450 2D6 [7]): > 20 µM; IC50 (Cytochrome P450 2C8 [8]): > 20 µM; IC50 (Cytochrome P450 2C9 [9]): > 20 µM; IC50 (Cytochrome P450 2C19 [10]): > 20 µM; IC50 (Cytochrome P450 1A2 [11]): > 20 µM; Activity (Cytochrome P450 3A4 [12]): 92%; Activity (Cytochrome P450 2D6 [13]): 1.7%; Activity (Cytochrome P450 1A2 [14]): 0%; CYP isoform contribution to compound metabolism (Cytochrome P450 2C9 [15]): 1.2%; Activity (Cytochrome P450 2C19 [16]): 3.2%; Activity (Cytochrome P450 2C8 [17]): 1.5%
